The sample as a whole holds a higher share of hits than the screen did.
ABCG2 block: human ABCG2 inhibition, ABCB1 as counter-screen; Q9UNQ0; inhibition, % at 6.6 µM; 190,000 compounds, 0.1% hits; IgMXP3 cells, JC-1 efflux, flow cytometry;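 active = inhibition above 80%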;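 also: 0% = DMSO and 100% = nicardipine control wells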
Target sequence (Q9UNQ0 whole entry, looked up): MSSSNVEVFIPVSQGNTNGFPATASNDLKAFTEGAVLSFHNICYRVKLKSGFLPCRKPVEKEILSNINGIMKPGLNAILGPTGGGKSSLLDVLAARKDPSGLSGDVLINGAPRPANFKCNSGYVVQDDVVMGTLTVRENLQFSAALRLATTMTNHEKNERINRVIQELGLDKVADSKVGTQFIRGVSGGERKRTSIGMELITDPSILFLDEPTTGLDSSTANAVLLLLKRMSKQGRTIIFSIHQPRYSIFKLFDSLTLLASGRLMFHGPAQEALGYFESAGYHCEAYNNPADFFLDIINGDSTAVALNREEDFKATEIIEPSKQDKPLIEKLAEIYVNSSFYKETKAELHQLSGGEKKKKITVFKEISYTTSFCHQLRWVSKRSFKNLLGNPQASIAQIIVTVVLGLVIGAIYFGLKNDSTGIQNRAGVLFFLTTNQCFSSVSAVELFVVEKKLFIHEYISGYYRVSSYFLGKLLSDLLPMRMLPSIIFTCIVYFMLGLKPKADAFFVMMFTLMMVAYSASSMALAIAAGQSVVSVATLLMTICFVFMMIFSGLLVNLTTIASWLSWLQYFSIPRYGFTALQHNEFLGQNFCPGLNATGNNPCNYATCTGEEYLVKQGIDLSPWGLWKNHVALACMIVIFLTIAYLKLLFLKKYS
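Read-out basis: Efflux inhibition in percent versus controls | Test system: ABCG2 IgMXP3 and barcoded ABCB1 CCRF-Adr cell mix | Quantity: 3 million cells/mL in well | Schedule: 10 min at 25 °C | Control set: Nicardipine as high control, DMSO as low control | Reagent: JC-1 as fluorescent efflux pump substrate | Signal: Flow cytometry of retained JC-1 fluorescence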
Calb biofilm kill: mixtures killing C. albicans biofilm | C. albicans biofilm persisters + clotrimazole, fluorescence viability; primary screen in compound mixtures of four per well | inhibition, % at 7.6 µM | 120,000 compounds, 0.02% hits;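 active = inhibition above 30.3% in the primary screen of four-compound pools, then above 30% when the compound was retested; inconclusive = passed the primary limit but could not be retested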;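 also: compounds exposed to preformed 24 h biofilms for 48 h; 0% = untreated biofilm control and 100% = clotrimazole plus chlorhexidine kill blank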
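Assay system: C. albicans biofilms / Medium: RPMI/MOPS medium, pH 7.0 / Schedule: biofilm formation 24 h, compound exposure 48 h, 37 °C / Measured by: Alamar Blue fluorescence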
TRPML3 ag: activates the human TRPML3 channel | 220,000 compounds, 0.29% hits | activation, % at 3 µM | Q8TDD5 | HEK293 TRPML3-YFP, Fluo-8 calcium fluorescence; 100% = the carbachol control signal;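 active = activation above its plate's cutoff, the mean activation of the plate's test wells plus 3 SD, cut at about 12% in these data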;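 also: 0% = DMSO only wells and 100% = carbachol wells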
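system = HEK293 cells stably carrying human TRPML3-YFP | doses = one concentration, 3 µM nominal, 0.3% DMSO | timing = dye loading 1 h 37 °C then 30 min ambient, 125 s read | detection = Fluo-8 calcium dye fluorescence, ex 470-495, em 515-575 nm | benchmarks = high control carbachol 87 µM, low control DMSO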
zfTRPN1 agonist: agonists of zebrafish TRPN1 channel; HEK293 zebrafish TRPN1-YFP, Fluo-8 calcium fluorescence; 100% = response to 87 µM carbachol; activation, % at 3 µM; 220,000 compounds, 0.18% hits;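 active = activation above its plate's cutoff, the mean activation of test wells on that plate plus 3 SD, cut at about 19% in these data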;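 also: 0% = DMSO alone and 100% = 87 µM carbachol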
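Control set: carbachol 87 µM as high control, DMSO as low control; system: HEK293 stable line with zebrafish TRPN1-YFP; read-out: % activation versus carbachol response; detection: intracellular calcium fluorescence with Fluo-8; doses: single test compound dose, 3 µM nominal, 0.3% DMSO; schedule: dye 1 h 37 °C plus 30 min RT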
ABCB1 inh: human ABCB1 inhibition, ABCG2 as counter-screen. P08183. CCRF-Adr cells, JC-1 efflux, flow cytometry. inhibition, % at 6.6 µM. 190,000 compounds, 0.067% hits. AID 1326; in the data active = inhibition above about 40%;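 also: 0% = vehicle and 100% = reference inhibitor; higher value means more JC-1 retained so stronger ABCB1 efflux block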
ROMK primary: human ROMK K+ channel modulation, primary screen | P48048 | Tet-inducible ROMK, thallium flux fluorescence; actives lie on both sides | B-score at 10 µM | 130,000 compounds, 2% hits;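 active = signal ratio slope over the read window, or its plate-corrected B-score, at least 3 SD from the plate mean, either direction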;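 also: B-score of the F/F0 ratio slope over 7 to 12 s after thallium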
ROMK hit retest: human ROMK channel modulation, retest confirmation | shares compounds with ROMK primary | ROMK thallium flux, fluorescence ratio; active compounds read low | normalized thallium flux (F/F0 slope) at 10 µM | 3,000 compounds, 54% hits;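 active = Flux at 10 µM at least 3 SD below or above vehicle control mean in one or both replicates; inconclusive = no clear call, values can overlap the other calls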
* hit, by the source's call; ? = inconclusive; · = not tested or not shown.

SMILES	ABCG2 block	Calb biofilm kill	TRPML3 ag	zfTRPN1 agonist	ABCB1 inh	ROMK primary	ROMK hit retest
COc1cccc(CNC(=O)c2cc3c(C)nc4ccccc4c3o2)c1	0	·	0	4	0	·	·
COc1cc2ccccc2cc1C(=O)NC(=S)Nc1cccc(C(=O)O)c1C	·	17	1	-1	·	·	·
O=C(Nc1nc2ccc(Cl)cc2s1)[C@@H]1CCCN1C(=O)c1cccs1	1	-4	0	0	0	-0.26	·
COc1ccccc1/C=C/C1(C(=O)NC2CCCC2)CC(=O)N1c1ccc(C)cc1 (centres undefined)	4	16	0	-1	2	-5*	0.062*
O=S(=O)(Nc1nc2ccccc2nc1Nc1ccc(N2CCOCC2)cc1)c1cc(Cl)ccc1Cl	3	13	0	2	1	·	0.057*
COc1ccccc1C(N)=S	6	1	1	0	1	0.075	·
COc1cc2c(cc1OC)-c1c(OC)c(OC)cc3ccnc(c13)C2=O	23	11	0	0	1	-3.4*	0.054*
COc1cc(N2CCCC2)c(OC)cc1/C=C(/C#N)c1cccc(F)c1	23	·	1	16	12	-2.4	·
COc1ccc(OC)c(N(CC(=O)N2CCC(C)CC2)S(=O)(=O)c2ccc(OC)c(OC)c2)c1	19	·	1	0	9	·	·
COC(=O)CSC1=C(C#N)C(=O)NC(c2ccccc2)S1 (centres undefined)	-2	·	1	0	0	-0.51	·
CCCCCn1c2c(c(=N)c3ccccc31)CCC2	·	14	1	0	·	-1.4	·
O=C1OC(C(=O)NCc2ccccc2)Cc2ccccc21 (centres undefined)	2	-1	0	-1	-1	-0.047	·
O=C(c1ccco1)N1CCN(C(=O)N2c3ccccc3Sc3ccccc32)CC1	-3	·	-1	-2	-1	-3*	0.073
COC(=O)c1ccc2c(c1)C(C)(C)C(/C=C/c1ccc(OC)c(OC)c1OC)=[N+]2C	0	·	2	1	0	·	0.058*
COC(=O)N/N=C/c1ccc(-c2cc(Cl)ccc2Cl)o1	2	-6	0	-1	-1	·	0.066*
CC(C)(C)C1CC=C2C(C#N)=C(N)C(C#N)(C#N)C(c3cccs3)C2C1 (centres undefined)	·	·	1	2	·	-3*	0.055*
Cc1[nH]c(=S)[nH]c(=O)c1CCOc1ccccc1	0	·	0	-1	0	0.56	·
CC(C1CC1)N(Cc1ccccc1)C(=S)Nc1ccccc1Cl (centres undefined)	7	5	0	0	1	-0.71	·
Cc1cc(C(=O)OCC(=O)N2c3ccccc3CC2C)c(C)o1 (centres undefined)	0	·	-1	0	0	-1.4	?
O=C(O)Cc1csc(-c2ccc(F)cc2)n1	0	10	0	-1	0	3*	?
CCN1CC=C2C(C#N)=C(N)C(C#N)(C#N)C(CCc3ccccc3)C2C1 (centres undefined)	3	·	6	10	0	·	0.057*
N#C/C(=C/c1ccc([N+](=O)[O-])cc1)C(N)=O	0	14	1	0	0	-3.7*	0.06*
Cn1cccc1/C=C1\CC(C(C)(C)C)C/C(=C\c2cccn2C)C1=O (centres undefined)	21	·	1	2	14	-3.6*	0.04*
O=C1NN(c2ccc(Cl)cc2)C(=O)/C1=C\c1ccc(-c2cccc(C(=O)O)c2)o1	-7	19	1	0	-2	0.11	·
Cc1cccc(NC2=C(NCCO)C(=O)c3ccccc3C2=O)c1	2	6	-1	-3	3	-0.96	·
SMILES	ABCG2 block	Calb biofilm kill	TRPML3 ag	zfTRPN1 agonist	ABCB1 inh	ROMK primary	ROMK hit retest
CCSc1nnc(NC(=O)NC(C)(C(F)(F)F)C(F)(F)F)s1	2	17	0	3	0	-0.88	·
CCOc1cc(N2CCOCC2)c(OCC)cc1NC(=O)c1cc(-c2ccco2)nc2ccccc12	3	·	1	2	2	·	0.066*
Fc1ccc(-n2cc(-c3ccccc3)c3c(NN4CCOCC4)ncnc32)cc1	22	11	1	1	8	-4.2*	0.048*
Cc1ccccc1C(C(=O)NC1CCCCC1)N(C(=O)c1ccccn1)c1cccnc1 (centres undefined)	1	2	1	2	1	0.19	·
COc1ccc(/C=N/NC(=O)c2c(C)nnn2-c2nonc2N)cc1OC	8	25	0	1	0	-0.31	·
O=C(CN1CCNCC1)NCCSc1ccc(Cl)cc1	1	7	1	1	0	-2*	0.068*
Cc1cc(C)c(NC(=O)c2ccccc2C(=O)c2ccccc2)c(C)c1	1	9	2	0	1	0.49	·
CCOc1ccccc1NC(=O)C1CCN(C(=O)Cc2ccccc2)CC1	3	18	0	0	1	-0.2	·
CCCCCCCn1c(=N)n(CC(=O)c2ccco2)c2ccccc21	6	·	1	1	1	-5.3*	0.053*
O=C(/C=C/c1ccccc1)N1CCN(S(=O)(=O)c2ccc(F)cc2)CC1	2	10	0	1	1	-0.25	·
Cc1sc2nc(CN3CCCC3)nc(N3CCN(S(=O)(=O)c4cccs4)CC3)c2c1C	1	·	1	0	2	-2.5*	0.055*
Cc1ccc(SCCNC(=O)/C=C/c2ccc(Cl)cc2)cc1	0	6	1	1	0	0.11	·
O=C(c1ccc(Cl)cc1)c1c[nH]c(C(=O)NNc2cccc(Cl)n2)c1	9	18	0	1	1	1.5	·
CCN(CC)CCSc1nnc2c3ccccc3n(Cc3ccccc3)c2n1	·	7	1	1	·	·	·
O=C1CN(c2nc3nonc3nc2N2CCCCC2)CCN1	0	11	0	0	0	·	·
CCCCCCCCn1c2c(c(=N)c3ccccc31)CCC2	0	28	0	0	0	-6.6*	0.039*
CC(=O)OCC(OC(C)=O)C(OC(C)=O)C(OC(C)=O)C(=O)Nc1ccc(C)cc1 (centres undefined)	8	·	1	1	0	·	0.087
Cc1onc(-c2ccccc2Cl)c1C(=O)Nc1ccc(-c2cn3cccnc3n2)cc1	3	·	1	2	1	·	·
O=C(C1CCCCN1S(=O)(=O)c1ccc(F)cc1)N1CCN(c2ccccc2F)CC1 (centres undefined)	-3	·	3	1	-3	·	·
CCOC(=O)c1c(NC(=O)c2nn(C)cc2[N+](=O)[O-])sc(C)c1C	0	13	0	0	0	-0.57	·
